For one assay, the system named is MV4:11 cells. Description: Proliferation assay. The class given is cell-based, human. The following applies: Homo sapiens, MV4-11, 72 h, MV4:11, 3 days, mean with SEM. The method, boiled down:
(§1)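 CellTiter-Glo, 5,000 cells/well. Cells received 0.1% DMSO or at least five two-fold dilutions of test compound (top 50 μM, final DMSO 0.1%), in triplicate wells and ≥2 biological replicates, for 72 h at 37°C. Reagent was added after equilibration to RT, with 30 min dark incubation before luminescence. Signals were normalized to DMSO wells and GI50 obtained by curve fitting. Curve error bars are SEM.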

In a further assay the test system is HEL cells. Description: Proliferation assay. The following applies: Homo sapiens, 72 h. The format is cell-based. The method, boiled down:
as §1

The test system of another assay is SET-2 cells. The assay is described as follows: Proliferation assay. The format is cell-based. The following applies: Homo sapiens, SET-2, 72 h. The method, boiled down:
as §1

A further assay deals with NOMO-1 cells. Description: Proliferation assay. The following applies: Homo sapiens, NOMO-1, 72 h. The class given is cell-based. The method, boiled down:
as §1

The next assay deals with MA93 Ras cells. Description: Proliferation assay. The format is cell-based. The conditions noted are these: Homo sapiens, MA9.3RAS, 72 h. The method, boiled down: (§2)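 CellTiter-Glo at 2,000 cells/well. MA93 Ras and MA93 FLT3/ITD were maintained in IMDM/20% FBS. Parental MA93 received IMDM/20% FBS plus 10 ng/mL human SCF, TPO, FLT3L, IL3 and IL6. Dosing used ≥5 two-fold dilutions from 50 μM top, 0.1% DMSO final, in triplicate wells with ≥2 biological replicates. Plates ran 72 h at 37°C, followed by 30 min reagent incubation at RT in the dark. GI50 came from DMSO-normalized luminescence.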

The next assay deals with HL60 cells. The assay is described as follows: Proliferation assay. The class given is cell-based. The conditions noted are these: Homo sapiens, HL-60, 72 h. The method in brief: as §1
A further assay deals with MA93 cells. The assay is described as follows: Proliferation assay. The class given is cell-based. The conditions noted are these: Homo sapiens, 72 h. The method, boiled down: as §2
A further assay concerns RN2 cells. Description: Proliferation assay. The format is cell-based, murine. The following applies: Mus musculus, 72 h. The method in brief:
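Murine RN2 cells were seeded at 2,500/well and exposed to ≥5 two-fold dilutions (top 50 μM, 0.1% DMSO final) in triplicate wells, with ≥2 biological replicates, for 72 h. MTS reagent was added for 1.25 h at 37°C and absorbance read at 490 nm. Values were normalized to DMSO wells and GI50 fitted. Error bars are SEM.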

For another assay, the system named is Molm13 cells. Description: Proliferation assay. The class given is cell-based. The following applies: Homo sapiens, MOLM-13, 72 h. The method in brief: as §1
In a further assay the test system is THP-1 cells. Description: Proliferation assay. The conditions noted are these: Homo sapiens, THP-1, 72 h. The class given is cell-based. The method, boiled down: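 THP-1 cells were grown in RPMI-1640 with 0.05 mM 2-mercaptoethanol and 10% FBS. Cells were plated 5,000/well with ≥5 two-fold dilutions of test compound (top 50 μM, 0.1% DMSO final), in triplicate wells with ≥2 biological replicates.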

The test system of the next assay is MA93 FLT3-ITD cells. Description: Proliferation assay. The class given is cell-based. The conditions noted are these: Homo sapiens, 72 h. The method, boiled down:
as §2

Assay [1] concerns the target T1, WDR5 (Homo sapiens, UniProt P61964). The assay is described as follows: 10-mer-Thr-FAM peptide TR-FRET competition assay. The format is binding. The conditions noted are these: relative to C3. Background: TR-FRET usually uses a lanthanide donor and a delayed reading to cut background.
A further assay deals with K562 cells. The assay is described as follows: Proliferation assay. The format is cell-based. The following applies: Homo sapiens, K562, 72 h. The method, boiled down:
as §1

The subject of a further assay is GDM-1 cells. Description: Proliferation assay. The class given is cell-based. The following applies: Homo sapiens, GDM-1, 72 h. The method in brief: as §1
For assay [2], the system named is gene expression in MV4:11 cells. The assay is described as follows: RNA-Seq. The class given is cell-based, human. The conditions noted are these: MV4:11, 2 μM, 3 days.
The test system of a further assay is MONO-Mac-6 cells. Description: Proliferation assay. The format is cell-based. The conditions noted are these: Homo sapiens, MONO-MAC-6, 72 h. The method in brief:
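MONO-MAC-6 cells were maintained in RPMI with 10% FBS, non-essential amino acids and OPI supplement. CellTiter-Glo used 5,000 cells/well and ≥5 two-fold dilutions from 50 μM (0.1% DMSO final), in triplicate wells with ≥2 biological replicates, over 72 h at 37°C.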

Assay [3] has as its target T1, WDR5. Description: ChIP-Seq of WDR5. The format is cell-based. The following applies: MV4:11, 2 μM, 4 h. The method in brief: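 MV4:11 cells at 10^6/ml were treated 4 h with 2 μM test compound, negative control or 0.1% DMSO. Cells were concentrated to 4 × 10^6/ml in PBS, fixed in 1% formaldehyde for 10 min at RT and quenched with 125 mM glycine. They were lysed in 1% SDS FA buffer. Sheared chromatin was diluted to 0.1% SDS and immunoprecipitated overnight at 4°C with anti-WDR5 (D9E1I or 429A) or IgG on BSA-blocked protein-A agarose. Peaks were compared by normalized average read counts.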

For assay [4], the system named is p53 turnover in MV4:11 cells. Description: Cycloheximide. The conditions noted are these: MV4:11, 2 μM, 24 h before CHX. The format is cell-based, human. The method in brief: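 Before the cycloheximide chase, MV4:11 cells were pretreated 24 h with 2 μM test compound, 2 μM Nutlin-3 as comparator, or DMSO only. p53 was then followed by immunoblot.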
Assay [5] relates to ribosome protein gene expression in MV4:11 cells. The assay is described as follows: RT-qPCR quantification of RPG mRNA expression. The format is cell-based, human. The following applies: MV4:11, three days, 50 µM OICR-9429 (adjusted to relative GI50). The method, boiled down: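 Cells were lysed in Trizol and total RNA isolated on columns with DNase digestion. 1 μg RNA was reverse transcribed with MuLV reverse transcriptase in 20 μl, then diluted three-fold in nuclease-free water before qPCR.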

In assay [6] the test system is p53 and p21 protein levels in MV4:11 cells. The assay is described as follows: p53/p21 induction western blot. The following applies: MV4:11, 30 µM OICR-9429. The format is cell-based, human. The method in brief: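 Treatment lasted 24 h with test compound or its negative control, at 2 μM in MV4:11 and 3 μM in Molm13. Comparators were 2 μM Nutlin-3 or 0.1% DMSO. Four million cells were PBS-washed and lysed 10 min on ice in Kischkel buffer. p53 and p21 were detected by western blot, with histone H3 as loading control.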

Assay [7] concerns the target T1, WDR5. Description: ChIP-PCR of WDR5 binding. The following applies: MV4:11, 36 μM, 4 h. The class given is cell-based. The method, boiled down: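 MV4:11 cells were treated 4 h with 36 μM test compound, its negative control or DMSO. They were cross-linked in 0.75–1% formaldehyde for 10 min at RT and quenched with 125 mM glycine. Cells were lysed in SDS/Triton formaldehyde lysis buffer. Chromatin from 6 million cells was used per IP, with anti-WDR5 (D9E1I) or IgG, followed by low-salt, high-salt, LiCl and TE washes. Signal is % input, biological triplicate, SEM.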

The subject of assay [8] is gene body transcription in MV4:11 cells. The assay is described as follows: PRO-Seq. The format is cell-based, human. The following applies: MV4:11, 36 μM, 15, 30 or 60 min. The method, boiled down: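 30 million MV4:11 cells were harvested 15, 30 or 60 min after test compound; 0.1% DMSO for 60 min was the reference. Cells were swollen on ice, lysed with 0.1% Triton/10% glycerol and Dounce-homogenized. Nuclei were stored at −80°C in 40% glycerol freezing buffer (2 × 10^7 nuclei/100 μl) and used for nuclear run-on. Beads were washed in high/medium/low salt; RNA was TRIzol-extracted.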

The target of assay [9] is T1, WDR5. Description: Subcellular fractionation, WDR5 western blot. The format is cell-based. The conditions noted are these: MV4:11, 36 μM, 4 h. On the technique in general: In western blotting, separated proteins are transferred to a membrane and probed.

SMILES strings stand for the structures.

One may read the GI50 as the concentration giving 50% growth inhibition. Lower therefore signals more potent growth inhibition.

With `COc1cc(CNC(=O)c2cccc(CNC3=NCCN3)c2F)cc(OC)c1` [Compound C3nc, 3-(((4,5-dihydro-1H-imidazol-2-yl)amino)methyl)-N-(3,5-dimethoxybenzyl)-2-fluorobenzamide], the GI50 with MV4:11 cells, with HEL cells, in the assay on SET-2 cells, in the assay on NOMO-1 cells, in the assay with MA93 Ras cells and in the assay with HL60 cells was > 50 µM each time. Besides, the GI50 in the assay on MA93 cells, with RN2 cells, in the assay on Molm13 cells, in the assay with THP-1 cells, in the assay with MA93 FLT3-ITD cells and with K562 cells was > 50 µM in each case. Further, on WDR5 [1], the “binding to WDR5 of negative control” value is given as “reduced affinity”.

On to `Cc1nc(F)ccc1-c1cc(C(=O)NCc2ccc(Cl)c(Cl)c2)ccc1Cn1ccn(C)c1=N` [Compound C6nc, N-(3,4-dichlorobenzyl)-3-(6-fluoro-2-methylpyridin-3-yl)-4-((2-imino-3-methyl-2,3-dihydro-1H-imidazol-1-yl)methyl)benzamide], for which the GI50 was 42 ± 9.02 µM with MV4:11 cells; > 50 µM in the assay on HEL cells; > 50 µM with SET-2 cells; > 50 µM in the assay on NOMO-1 cells; > 50 µM with GDM-1 cells; > 50 µM in the assay on MA93 Ras cells. The GI50 in the assay on HL60 cells was > 50 µM; with MA93 cells, 30.3 ± 5.94 µM; in the assay on MONO-Mac-6 cells, > 50 µM; with RN2 cells, > 50 µM; in the assay on Molm13 cells, > 50 µM; in the assay with THP-1 cells, > 50 µM. In addition, the GI50 worked out at 26.2 ± 4.75 µM in the assay on MA93 FLT3-ITD cells and 31.7 ± 2.45 µM in the assay on K562 cells. Besides, in assay [2], the “effect on gene expression levels” value is given as “no significant effect on gene expression levels”. Further, the “WDR5 binding events on chromatin” value on WDR5 [3] is reported as “little impact on WDR5 binding”.

Turning to `COc1ccc(C2=N[C@@H](c3ccc(Cl)cc3)[C@@H](c3ccc(Cl)cc3)N2C(=O)N2CCNC(=O)C2)c(OC(C)C)c1` [nutlin-3, reference compound], in assay [4], the “p53 turnover in CHX chase” value is “increased the stability of p53”.

In the case of `CN1CCN(c2ccc(-c3cccc(CN4CCOCC4)c3)cc2NC(=O)c2c[nH]c(=O)cc2C(F)(F)F)CC1` [OICR-9429, reference compound], in the assay on MV4:11 cells, the GI50 stood at 31 µM. For the same molecule, the “transcription of RPGs” value in assay [5] was “selectively inhibited the transcription of WDR5-bound RPGs”. Also, the “p53 and p21 protein induction” value in [6] is “induced both p53 and p21”.

As to `COc1cc(CNC(=O)c2ccc(F)c(CNC3=NCCN3)c2)cc(OC)c1` [Compound C3, 3-(((4,5-dihydro-1H-imidazol-2-yl)amino)methyl)-N-(3,5-dimethoxybenzyl)-4-fluorobenzamide], on WDR5 [7], the “reduction in WDR5 binding at five loci” value is > 10 fold. Besides, the GI50 with HEL cells was > 50 µM; with SET-2 cells, > 50 µM; in the assay on NOMO-1 cells it was > 50 µM; with MA93 Ras cells, > 50 µM; in the assay on HL60 cells, > 50 µM; in the assay with MA93 cells, 22.1 ± 3.6 µM. In addition, the GI50 in the assay on RN2 cells was 8.65 ± 0.989 µM; in the assay on THP-1 cells, > 50 µM; in the assay with MA93 FLT3-ITD cells, 21.2 ± 2.11 µM; in the assay on K562 cells, > 50 µM. For the same molecule, the increase in transcription result in [8] was “no instances in which C3 promoted an increase in transcription”. Further, at WDR5 [9], the “chromatin-bound WDR5 (P3 fraction)” value was “reduced the total amount of chromatin-bound WDR5”.

The values are drawn from publication PMC6448596 (Cell reports, 2019).
